Laboratory results taken from ChEMBL document CHEMBL1255506, “Discovery of quinolines as selective glucocorticoid receptor agonists” (Bioorg Med Chem Lett, 2010).

Assays:
Glucocorticoid receptor [1] = molecular target: T1, Glucocorticoid receptor (Homo sapiens, UniProt P04150); assay: Binding affinity to human recombinant glucocorticoid receptor expressed in baculovirus infected Sf9 cells
T1 sequence (P04150 whole entry): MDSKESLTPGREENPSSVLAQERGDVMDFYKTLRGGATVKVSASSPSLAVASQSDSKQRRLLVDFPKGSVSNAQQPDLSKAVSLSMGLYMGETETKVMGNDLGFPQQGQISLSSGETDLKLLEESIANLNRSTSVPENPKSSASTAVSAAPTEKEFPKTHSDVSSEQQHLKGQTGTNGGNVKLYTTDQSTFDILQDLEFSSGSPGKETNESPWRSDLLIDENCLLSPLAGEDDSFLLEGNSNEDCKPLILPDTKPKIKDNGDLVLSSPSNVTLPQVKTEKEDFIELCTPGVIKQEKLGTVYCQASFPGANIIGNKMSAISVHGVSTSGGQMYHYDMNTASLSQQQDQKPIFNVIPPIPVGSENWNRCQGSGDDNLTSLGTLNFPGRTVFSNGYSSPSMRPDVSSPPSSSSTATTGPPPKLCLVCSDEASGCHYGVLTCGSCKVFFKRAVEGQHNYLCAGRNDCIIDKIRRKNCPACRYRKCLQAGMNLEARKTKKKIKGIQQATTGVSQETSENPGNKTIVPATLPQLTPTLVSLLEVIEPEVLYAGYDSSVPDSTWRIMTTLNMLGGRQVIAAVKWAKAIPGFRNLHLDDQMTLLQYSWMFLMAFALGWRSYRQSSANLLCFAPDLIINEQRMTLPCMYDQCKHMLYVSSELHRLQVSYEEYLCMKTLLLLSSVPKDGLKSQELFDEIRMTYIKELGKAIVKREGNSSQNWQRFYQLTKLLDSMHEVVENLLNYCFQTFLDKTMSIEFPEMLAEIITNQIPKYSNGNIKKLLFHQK

Progesterone receptor = molecular target: T2, Progesterone receptor (Homo sapiens, UniProt P06401); assay: Binding affinity to human recombinant progesterone receptor expressed in baculovirus infected Sf9 cells
T2 sequence (P06401 whole entry): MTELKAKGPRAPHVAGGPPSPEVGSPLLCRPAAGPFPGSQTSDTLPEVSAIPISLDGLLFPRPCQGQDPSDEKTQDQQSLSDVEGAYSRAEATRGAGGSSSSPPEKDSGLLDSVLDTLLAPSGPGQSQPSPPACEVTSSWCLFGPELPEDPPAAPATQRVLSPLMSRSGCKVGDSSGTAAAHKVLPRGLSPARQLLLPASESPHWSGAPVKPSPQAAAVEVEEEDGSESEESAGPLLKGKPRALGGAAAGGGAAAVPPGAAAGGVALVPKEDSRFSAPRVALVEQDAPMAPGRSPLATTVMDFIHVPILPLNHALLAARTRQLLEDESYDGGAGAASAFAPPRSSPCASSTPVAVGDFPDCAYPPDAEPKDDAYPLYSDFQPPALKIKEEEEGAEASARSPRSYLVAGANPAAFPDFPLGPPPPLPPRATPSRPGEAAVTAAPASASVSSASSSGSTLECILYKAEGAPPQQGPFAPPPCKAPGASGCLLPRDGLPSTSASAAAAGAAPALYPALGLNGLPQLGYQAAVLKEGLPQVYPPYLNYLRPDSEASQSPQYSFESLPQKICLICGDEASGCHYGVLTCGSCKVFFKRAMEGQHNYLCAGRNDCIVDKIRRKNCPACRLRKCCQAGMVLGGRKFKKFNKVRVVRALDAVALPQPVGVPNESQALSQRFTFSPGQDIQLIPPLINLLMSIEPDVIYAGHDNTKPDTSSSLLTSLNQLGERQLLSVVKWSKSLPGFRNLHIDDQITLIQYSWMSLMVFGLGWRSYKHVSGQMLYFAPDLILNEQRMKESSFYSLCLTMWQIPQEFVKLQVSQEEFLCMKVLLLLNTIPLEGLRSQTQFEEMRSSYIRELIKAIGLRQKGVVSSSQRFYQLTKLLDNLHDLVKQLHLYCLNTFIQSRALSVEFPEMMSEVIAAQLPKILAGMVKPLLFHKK
Method in brief: (§1)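 Extracts of Sf9 cells infected with recombinant baculovirus encoding the human receptor served as receptor source for competitive binding. Run in duplicate; pIC50 derived, value error stated as 0.2.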

Androgen receptor = molecular target: T3, Androgen receptor (Homo sapiens, UniProt P10275); assay: Binding affinity to human recombinant androgen receptor expressed in baculovirus infected Sf9 cells
T3 sequence (P10275 whole entry): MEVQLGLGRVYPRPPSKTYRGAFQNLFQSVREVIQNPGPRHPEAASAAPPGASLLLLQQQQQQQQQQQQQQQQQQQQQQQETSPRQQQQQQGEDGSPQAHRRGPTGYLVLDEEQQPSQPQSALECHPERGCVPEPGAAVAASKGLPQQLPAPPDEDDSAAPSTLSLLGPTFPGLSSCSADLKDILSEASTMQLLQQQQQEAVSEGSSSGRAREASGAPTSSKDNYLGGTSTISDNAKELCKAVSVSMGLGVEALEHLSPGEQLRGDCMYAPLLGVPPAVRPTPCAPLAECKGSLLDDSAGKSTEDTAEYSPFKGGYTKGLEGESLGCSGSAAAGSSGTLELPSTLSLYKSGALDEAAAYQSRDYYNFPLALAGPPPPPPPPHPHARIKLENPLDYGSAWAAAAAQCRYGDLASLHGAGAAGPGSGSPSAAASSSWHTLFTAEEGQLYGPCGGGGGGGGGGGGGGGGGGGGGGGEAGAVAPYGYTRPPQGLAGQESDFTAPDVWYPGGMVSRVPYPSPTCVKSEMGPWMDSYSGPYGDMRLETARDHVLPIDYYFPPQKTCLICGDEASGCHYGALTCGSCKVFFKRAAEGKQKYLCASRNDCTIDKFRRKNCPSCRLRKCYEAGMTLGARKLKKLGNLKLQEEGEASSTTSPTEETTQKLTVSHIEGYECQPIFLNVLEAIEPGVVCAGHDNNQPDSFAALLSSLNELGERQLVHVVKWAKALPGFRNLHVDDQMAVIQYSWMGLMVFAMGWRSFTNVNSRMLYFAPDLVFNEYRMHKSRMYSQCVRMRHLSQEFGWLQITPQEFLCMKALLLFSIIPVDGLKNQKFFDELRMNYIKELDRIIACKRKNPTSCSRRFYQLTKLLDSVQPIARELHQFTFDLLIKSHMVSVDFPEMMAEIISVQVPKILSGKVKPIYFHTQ

[2] = molecular target: T4, Mineralocorticoid receptor (Homo sapiens, UniProt P08235); assay: Binding affinity to human recombinant mineralocorticoid receptor expressed in baculovirus infected Sf9 cells; method in brief: as §1
T4 sequence (P08235 whole entry): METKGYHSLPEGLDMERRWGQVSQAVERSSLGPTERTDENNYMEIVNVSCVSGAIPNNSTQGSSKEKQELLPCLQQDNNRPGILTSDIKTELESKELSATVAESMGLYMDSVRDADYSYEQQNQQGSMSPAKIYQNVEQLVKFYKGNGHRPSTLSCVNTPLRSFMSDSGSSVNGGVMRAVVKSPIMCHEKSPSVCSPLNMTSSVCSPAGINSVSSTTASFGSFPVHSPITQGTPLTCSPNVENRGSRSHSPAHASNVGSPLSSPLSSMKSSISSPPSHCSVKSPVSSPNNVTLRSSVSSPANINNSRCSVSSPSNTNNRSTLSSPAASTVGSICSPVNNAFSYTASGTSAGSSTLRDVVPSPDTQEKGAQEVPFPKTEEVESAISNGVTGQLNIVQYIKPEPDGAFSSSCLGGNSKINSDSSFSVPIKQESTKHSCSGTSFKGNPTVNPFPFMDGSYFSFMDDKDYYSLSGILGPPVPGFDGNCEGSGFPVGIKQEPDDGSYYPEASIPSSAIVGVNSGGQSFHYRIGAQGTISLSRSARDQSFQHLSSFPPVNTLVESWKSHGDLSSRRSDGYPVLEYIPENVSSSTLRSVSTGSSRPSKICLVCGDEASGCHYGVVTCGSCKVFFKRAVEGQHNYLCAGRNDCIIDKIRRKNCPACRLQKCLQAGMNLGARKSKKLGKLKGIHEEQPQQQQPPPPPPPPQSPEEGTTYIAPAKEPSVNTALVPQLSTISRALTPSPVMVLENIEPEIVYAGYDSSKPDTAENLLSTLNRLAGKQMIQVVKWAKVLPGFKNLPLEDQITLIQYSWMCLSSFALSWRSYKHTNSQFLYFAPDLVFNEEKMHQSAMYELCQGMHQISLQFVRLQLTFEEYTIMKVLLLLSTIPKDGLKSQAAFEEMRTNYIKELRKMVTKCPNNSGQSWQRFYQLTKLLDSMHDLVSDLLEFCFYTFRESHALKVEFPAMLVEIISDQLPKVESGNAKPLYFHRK

Glucocorticoid receptor [3] = molecular target: T1, Glucocorticoid receptor; assay: Transrepression activity at glucocorticoid receptor-mediated antiinflammatory activity in human THP1 cells assessed as inhibition of LPS-induced IL-8 production; assay type: cell-based, THP-1
Glucocorticoid receptor [4] = molecular target: T1, Glucocorticoid receptor; assay: Transactivation activity at glucocorticoid receptor in human HeLa cells assessed as induction of MMTV promoter activity by luciferase reporter gene assay; assay type: cell-based
Glucocorticoid receptor [5] = molecular target: T1, Glucocorticoid receptor; assay: Transrepression activity at glucocorticoid receptor-mediated antiinflammatory activity in human HeLa cells assessed as inhibition of TPA-induced collagenase promoter activity by luciferase reporter gene assay; assay type: cell-based

Structure (SMILES)	IC50 (Glucocorticoid receptor [1])	IC50 (Progesterone receptor)	IC50 (Androgen receptor)	IC50 [2]	IC50 (Glucocorticoid receptor [3])	EC50 (Glucocorticoid receptor [4])	IC50 (Glucocorticoid receptor [5])
COc1ccc(F)cc1C(C)(C)CC(O)(CNc1ccc2c(=O)onc(C)c2c1)C(F)(F)F (stereo not drawn)	10 nM	15.8 nM	> 1000 nM	> 1000 nM	–	–	–
COc1ccc(F)cc1C(C)(C)CC(O)(CNc1cccc2ccccc12)C(F)(F)F (stereo not drawn)	> 1000 nM	> 1000 nM	> 1000 nM	> 1000 nM	–	–	–
CC(C)(CC(O)(CNc1cccc2ccccc12)C(F)(F)F)c1cc(F)ccc1O (stereo not drawn)	15.8 nM	> 1000 nM	> 1000 nM	> 1000 nM	> 1000 nM	–	–
COc1ccc(F)cc1C(C)(C)CC(O)(CNc1cccc2ncccc12)C(F)(F)F (stereo not drawn)	20 nM	1000 nM	> 1000 nM	> 1000 nM	25.1 nM	–	–
CC(C)(CC(O)(CNc1cccc2ncccc12)C(F)(F)F)c1cc(F)ccc1O (stereo not drawn)	1 nM	> 1000 nM	> 1000 nM	> 1000 nM	20 nM	79.4 nM	6.31 nM
COc1ccc(F)cc1C(C)(C)CC(O)(CNc1cccc2nc(C)ccc12)C(F)(F)F (stereo not drawn)	0.631 nM	> 1000 nM	> 1000 nM	> 1000 nM	25.1 nM	25.1 nM	2 nM
Cc1ccc2c(NCC(O)(CC(C)(C)c3cc(F)ccc3O)C(F)(F)F)cccc2n1 (stereo not drawn)	6.31 nM	> 1000 nM	> 1000 nM	> 1000 nM	5.01 nM	12.6 nM	3.16 nM

Further lines, results first:

IC50 (Glucocorticoid receptor [1])	IC50 (Progesterone receptor)	IC50 (Androgen receptor)	IC50 [2]	IC50 (Glucocorticoid receptor [3])	EC50 (Glucocorticoid receptor [4])	IC50 (Glucocorticoid receptor [5])	Structure (SMILES)
3.16 nM	7.94 nM	158 nM	1.26 nM	50.1 nM	25.1 nM	10 nM	Cc1noc(=O)c2ccc(NC(=O)C(O)(CC(C)(C)c3cc(F)ccc3O)C(F)(F)F)cc12 (stereo not drawn)
–	–	631 nM	79.4 nM	–	–	–	Cc1noc(=O)c2ccc(NC(=O)C(O)(CC(C)(C)c3cccc4c3OCC4)C(F)(F)F)cc12 (stereo not drawn)
1 nM	12.6 nM	501 nM	7.94 nM	–	–	–	COc1ccc(F)cc1C(C)(C)CC(O)(C(=O)Nc1ccc2c(=O)onc(C)c2c1)C(F)(F)F (stereo not drawn)
–	> 1000 nM	–	–	–	–	–	C[C@@H]1C[C@H]2[C@@H]3CCC4=CC(=O)C=C[C@]4(C)[C@@]3(F)[C@@H](O)C[C@]2(C)[C@@]1(O)C(=O)CO [DEXAMETHASONE]
